The text below walks through data of paper PMC10629916 (Journal of Food and Drug Analysis, 2023).

Data set [1] in a line: Stability test of the 2 analytes in rat plasma. The class given is in vitro ADME. Put shortly: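 Rat plasma QC samples at low, middle and high levels were assayed in triplicate. They were MeOH-precipitated (1:3), spun at 4500 rpm and 4 °C for 10 min, dried and redissolved in MeOH. The processed samples were held in the autosampler for 12 h and then quantified by UPLC-MS/MS against oxacillin internal standard. Samples counted as stable if bias was within ±15% of nominal.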

The format of data set [2] is in vivo, Male Wistar Rats. The note with it: male, Wistar, rat, plasma, po, 800 mg/kg. The gist of the method: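 Male Wistar rats (200–250 g) dosed orally with the prescription extract at 800 mg/kg. Plasma was stored at −80 °C, then precipitated with MeOH (1:3). Analysis was by UPLC-MS/MS MRM with oxacillin as internal standard. Parameters came from noncompartmental analysis, reported as mean ± SD.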

[3] abbreviates: Normal temperature (auto-sampler 12 h), nominal conc 15.62 ng/mL.
[4] abbreviates: Normal temperature (auto-sampler 12 h), nominal conc 31.25 ng/mL.
Setting [5] is: −80 (storage at −80 °C), nominal conc 15.62 ng/mL.
Setting [6] is: −80 (storage at −80 °C), nominal conc 31.25 ng/mL.
Setting [7] is: −80 FT (three freeze–thaw cycles), nominal conc 15.62 ng/mL.
Setting [8] is: −80 FT (three freeze–thaw cycles), nominal conc 31.25 ng/mL.

As a reminder, the AUC(0-inf) is the area under the concentration-time curve extrapolated to infinity. High values mean high exposure, low ones low exposure. The AUC(0-t) is the area under the concentration-time curve up to a stated or last time point. The low end stands for less exposure, the high end for more exposure. One may read the Cmax as the maximum level reached in the sampled fluid or tissue. A word on the MRT inf: it is the average time that molecules of a dose stay in the body. In general, Tmax refers to the time at which the peak concentration occurs. The half-life is the time needed for the level to fall by half in the phase considered. A low value points to rapid decline.

Molecules are shown by their SMILES.

Take `C[C@@H]1O[C@@H](OC[C@H]2O[C@@H](Oc3cc(O)c4c(c3)O[C@H](c3ccc(O)cc3)CC4=O)[C@H](O)[C@@H](O)[C@@H]2O)[C@H](O)[C@H](O)[C@H]1O` [Narirutin]: the “Accuracy (RE, %)” value in data set [1] (setting [3]) is 11.32%; in data set [1] (setting [4]), −2.84%; in data set [1] (−80 (storage at −80 °C), nominal conc 0.48 ng/mL), −1.48%; in data set [1] (setting [5]), 9.87%; in data set [1] (setting [6]) it was −3.53%; in data set [1] (−80 FT (three freeze–thaw cycles), nominal conc 0.48 ng/mL), −3.82%. In addition, the “Accuracy (RE, %)” value was 12.58% in data set [1] (setting [7]) and −3.1% in data set [1] (setting [8]). For the same molecule, the Observed is on record as 17.94 ± 0.15 in data set [1] (setting [3]); 31.04 ± 0.22 in data set [1] (setting [4]); 17.94 ± 0.15 in data set [1] (setting [5]); 31.04 ± 0.22 in data set [1] (setting [6]); 17.94 ± 0.15 in data set [1] (setting [7]); 31.04 ± 0.22 in data set [1] (setting [8]). For the same molecule, the total exposure AUC(0-inf) in data set [2] came out at 20.2 ± 11.9 ng·h/mL. Also, the AUC(0-t) in data set [2] stood at 11 ± 5.91 ng·h/mL. In data set [2], the Cmax was found to be 3.29 ± 1.63 ng/mL. This molecule also registered an MRT inf in data set [2] of 8.22 ± 2.65 h. In addition, the Tmax in data set [2] amounted to 1.01 ± 1.22 h. Besides, the half-life in data set [2] is 4.76 ± 1.76 h.
